Measurements taken from ChEMBL document CHEMBL1150387, “Development and experimental validation of a docking strategy for the generation of kinase-targeted libraries” (J Med Chem, 2008).

Experiments:
[1] = target: Ribosomal protein S6 kinase beta-1 (Homo sapiens) (UniProt P23443); assay: Inhibition of p70S6K at 10 uM by HTRF assay relative to control
Method in brief: (§1)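 HTRF kinase assay, one panel of kinases. Inhibitor stock 50 µM in 100% DMSO; tested at 10 µM. ATP and substrate at final levels near Km. Final buffer: 50 mM Hepes/NaOH pH 7.4, 40 µM Na3VO4, 0.005% Tween-20, 1 mM DTT, MnCl2 or MgCl2 at kinase-dependent levels. Started by adding ATP/substrate. Reaction run at room temperature, time varied by kinase. Detection mix in 50 mM Hepes pH 7.4, 0.1% BSA, 150 mM KF, incubated ≥1 h at room temperature. Activity expressed as % of uninhibited control; n=2.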

[2] = target: Mitogen-activated protein kinase 9 (Homo sapiens) (UniProt P45984); assay: Inhibition of JNK2 at 10 uM by HTRF assay relative to control; method in brief: as §1
Sequence of Mitogen-activated protein kinase 9 (Homo sapiens) (P45984 whole entry, looked up): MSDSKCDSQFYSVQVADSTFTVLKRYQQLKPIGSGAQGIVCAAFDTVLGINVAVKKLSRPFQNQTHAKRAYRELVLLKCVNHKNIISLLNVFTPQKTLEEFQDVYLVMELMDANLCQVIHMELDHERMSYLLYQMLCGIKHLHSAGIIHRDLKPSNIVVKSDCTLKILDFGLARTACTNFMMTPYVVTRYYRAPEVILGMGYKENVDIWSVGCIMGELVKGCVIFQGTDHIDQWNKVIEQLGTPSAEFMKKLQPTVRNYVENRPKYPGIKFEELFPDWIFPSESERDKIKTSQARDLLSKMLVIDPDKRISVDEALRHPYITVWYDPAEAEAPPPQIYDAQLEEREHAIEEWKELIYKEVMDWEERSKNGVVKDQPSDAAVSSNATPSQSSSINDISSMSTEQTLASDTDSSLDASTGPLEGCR

[3] = target: Ribosomal protein S6 kinase alpha-3 (Homo sapiens) (UniProt P51812); assay: Inhibition of RSK2 at 10 uM by HTRF assay relative to control; method in brief: as §1
[4] = target: T1, Serine/threonine-protein kinase Chk1 (Homo sapiens) (UniProt O14757); assay: Inhibition of CHK1 at 10 uM by HTRF assay relative to control; method in brief: as §1
T1 sequence (whole entry): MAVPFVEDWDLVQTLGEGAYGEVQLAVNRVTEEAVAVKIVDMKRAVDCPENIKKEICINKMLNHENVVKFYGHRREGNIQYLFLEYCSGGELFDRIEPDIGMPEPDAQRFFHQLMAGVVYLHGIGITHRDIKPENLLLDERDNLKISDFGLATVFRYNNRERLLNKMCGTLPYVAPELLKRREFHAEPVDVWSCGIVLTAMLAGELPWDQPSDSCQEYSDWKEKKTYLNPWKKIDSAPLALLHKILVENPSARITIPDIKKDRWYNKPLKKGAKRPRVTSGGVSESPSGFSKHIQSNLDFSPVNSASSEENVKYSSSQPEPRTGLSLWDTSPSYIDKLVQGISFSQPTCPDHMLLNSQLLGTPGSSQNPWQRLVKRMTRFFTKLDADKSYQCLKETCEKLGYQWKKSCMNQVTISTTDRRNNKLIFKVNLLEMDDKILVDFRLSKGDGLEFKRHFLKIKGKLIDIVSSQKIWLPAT

[5] = target: Receptor-type tyrosine-protein kinase FLT3 (Homo sapiens) (UniProt P36888); assay: Inhibition of FLT3 at 10 uM by HTRF assay relative to control; method in brief: as §1
[6] = target: Tyrosine-protein kinase Fes/Fps (Homo sapiens) (UniProt P07332); assay: Inhibition of FES at 10 uM by HTRF assay relative to control; method in brief: as §1
[7] = target: High affinity nerve growth factor receptor (Homo sapiens) (UniProt P04629); assay: Inhibition of TrkA at 10 uM by HTRF assay relative to control; method in brief: as §1
[8] = target: Protein kinase C gamma type (Homo sapiens) (UniProt P05129); assay: Inhibition of PKCgamma at 10 uM by HTRF assay relative to control; method in brief: as §1
[9] = target: Serine/threonine-protein kinase Chk2 (Homo sapiens) (UniProt O96017); assay: Inhibition of CHK2 at 10 uM by HTRF assay relative to control; method in brief: as §1
Sequence of Serine/threonine-protein kinase Chk2 (Homo sapiens) (O96017 whole entry): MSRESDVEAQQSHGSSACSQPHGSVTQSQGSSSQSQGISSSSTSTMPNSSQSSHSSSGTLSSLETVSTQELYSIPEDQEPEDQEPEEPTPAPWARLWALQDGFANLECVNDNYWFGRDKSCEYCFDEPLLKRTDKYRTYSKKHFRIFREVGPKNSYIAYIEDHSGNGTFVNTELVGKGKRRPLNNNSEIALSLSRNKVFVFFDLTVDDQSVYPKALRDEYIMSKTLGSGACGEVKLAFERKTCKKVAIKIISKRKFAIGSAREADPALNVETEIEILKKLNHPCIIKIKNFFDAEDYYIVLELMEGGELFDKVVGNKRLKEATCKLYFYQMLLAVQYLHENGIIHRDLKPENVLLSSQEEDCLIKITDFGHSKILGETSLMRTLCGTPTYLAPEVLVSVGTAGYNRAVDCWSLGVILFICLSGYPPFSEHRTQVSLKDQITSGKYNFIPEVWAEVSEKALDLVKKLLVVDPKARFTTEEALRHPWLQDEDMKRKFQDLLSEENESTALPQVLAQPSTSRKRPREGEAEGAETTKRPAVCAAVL

[10] = target: Rho-associated protein kinase 2 (Homo sapiens) (UniProt O75116); assay: Inhibition of ROCK2 at 10 uM by HTRF assay relative to control; method in brief: as §1
Sequence of Rho-associated protein kinase 2 (Homo sapiens) (O75116 whole entry, looked up): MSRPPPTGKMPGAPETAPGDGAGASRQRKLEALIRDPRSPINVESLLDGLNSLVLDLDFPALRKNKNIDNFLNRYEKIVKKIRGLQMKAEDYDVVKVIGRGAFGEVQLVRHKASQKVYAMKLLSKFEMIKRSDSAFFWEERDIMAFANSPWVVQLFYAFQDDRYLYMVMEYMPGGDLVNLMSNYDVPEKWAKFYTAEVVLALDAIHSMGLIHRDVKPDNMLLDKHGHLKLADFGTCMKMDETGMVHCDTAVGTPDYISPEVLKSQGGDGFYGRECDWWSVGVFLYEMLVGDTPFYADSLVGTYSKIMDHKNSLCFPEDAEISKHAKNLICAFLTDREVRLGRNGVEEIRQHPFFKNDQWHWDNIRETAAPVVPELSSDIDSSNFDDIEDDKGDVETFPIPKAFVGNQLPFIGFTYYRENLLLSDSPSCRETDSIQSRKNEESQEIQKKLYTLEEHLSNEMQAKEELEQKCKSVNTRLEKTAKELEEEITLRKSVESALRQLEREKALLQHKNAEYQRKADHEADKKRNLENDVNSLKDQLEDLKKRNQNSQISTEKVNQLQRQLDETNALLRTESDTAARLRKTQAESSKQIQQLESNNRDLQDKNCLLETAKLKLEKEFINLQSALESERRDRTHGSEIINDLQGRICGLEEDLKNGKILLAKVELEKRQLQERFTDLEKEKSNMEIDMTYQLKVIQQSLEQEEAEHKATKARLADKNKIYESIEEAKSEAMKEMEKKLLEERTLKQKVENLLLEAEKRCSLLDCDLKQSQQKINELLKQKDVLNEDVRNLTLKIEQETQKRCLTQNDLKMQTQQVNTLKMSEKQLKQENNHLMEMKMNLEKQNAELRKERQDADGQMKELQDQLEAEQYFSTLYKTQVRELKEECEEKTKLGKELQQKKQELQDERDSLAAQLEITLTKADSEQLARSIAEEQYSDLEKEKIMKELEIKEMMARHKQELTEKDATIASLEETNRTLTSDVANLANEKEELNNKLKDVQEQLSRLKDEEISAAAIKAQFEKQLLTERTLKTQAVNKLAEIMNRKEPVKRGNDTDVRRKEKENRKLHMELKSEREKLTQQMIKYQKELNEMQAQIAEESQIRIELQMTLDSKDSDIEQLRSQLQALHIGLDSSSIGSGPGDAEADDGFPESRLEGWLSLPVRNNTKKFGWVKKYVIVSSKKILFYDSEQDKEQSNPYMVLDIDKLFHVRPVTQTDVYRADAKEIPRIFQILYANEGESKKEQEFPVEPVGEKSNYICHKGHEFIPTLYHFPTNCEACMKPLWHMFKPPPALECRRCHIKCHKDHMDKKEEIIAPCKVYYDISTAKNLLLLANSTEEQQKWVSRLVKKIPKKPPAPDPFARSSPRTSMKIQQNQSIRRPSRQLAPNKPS

[11] = target: Protein-tyrosine kinase 6 (Homo sapiens) (UniProt Q13882); assay: Inhibition of Brk at 10 uM by HTRF assay relative to control; method in brief: as §1
Sequence of Protein-tyrosine kinase 6 (Homo sapiens) (Q13882 whole entry, looked up): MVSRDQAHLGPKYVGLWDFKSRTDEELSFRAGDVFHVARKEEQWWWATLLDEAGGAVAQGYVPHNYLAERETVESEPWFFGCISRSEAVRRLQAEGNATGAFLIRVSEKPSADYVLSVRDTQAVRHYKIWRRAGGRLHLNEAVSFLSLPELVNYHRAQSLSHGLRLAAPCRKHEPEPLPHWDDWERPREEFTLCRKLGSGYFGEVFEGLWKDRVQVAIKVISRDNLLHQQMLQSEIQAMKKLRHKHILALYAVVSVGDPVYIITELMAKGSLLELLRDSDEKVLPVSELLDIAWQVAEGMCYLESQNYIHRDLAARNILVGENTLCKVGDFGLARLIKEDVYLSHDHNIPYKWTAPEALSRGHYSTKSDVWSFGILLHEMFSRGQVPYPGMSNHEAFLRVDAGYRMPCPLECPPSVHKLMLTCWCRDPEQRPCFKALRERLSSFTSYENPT

[12] = target: T2, Inhibitor of nuclear factor kappa-B kinase subunit beta (Homo sapiens) (UniProt O14920); assay: Inhibition of IKK-beta at 10 uM by HTRF assay relative to control; method in brief: as §1
T2 sequence (whole entry): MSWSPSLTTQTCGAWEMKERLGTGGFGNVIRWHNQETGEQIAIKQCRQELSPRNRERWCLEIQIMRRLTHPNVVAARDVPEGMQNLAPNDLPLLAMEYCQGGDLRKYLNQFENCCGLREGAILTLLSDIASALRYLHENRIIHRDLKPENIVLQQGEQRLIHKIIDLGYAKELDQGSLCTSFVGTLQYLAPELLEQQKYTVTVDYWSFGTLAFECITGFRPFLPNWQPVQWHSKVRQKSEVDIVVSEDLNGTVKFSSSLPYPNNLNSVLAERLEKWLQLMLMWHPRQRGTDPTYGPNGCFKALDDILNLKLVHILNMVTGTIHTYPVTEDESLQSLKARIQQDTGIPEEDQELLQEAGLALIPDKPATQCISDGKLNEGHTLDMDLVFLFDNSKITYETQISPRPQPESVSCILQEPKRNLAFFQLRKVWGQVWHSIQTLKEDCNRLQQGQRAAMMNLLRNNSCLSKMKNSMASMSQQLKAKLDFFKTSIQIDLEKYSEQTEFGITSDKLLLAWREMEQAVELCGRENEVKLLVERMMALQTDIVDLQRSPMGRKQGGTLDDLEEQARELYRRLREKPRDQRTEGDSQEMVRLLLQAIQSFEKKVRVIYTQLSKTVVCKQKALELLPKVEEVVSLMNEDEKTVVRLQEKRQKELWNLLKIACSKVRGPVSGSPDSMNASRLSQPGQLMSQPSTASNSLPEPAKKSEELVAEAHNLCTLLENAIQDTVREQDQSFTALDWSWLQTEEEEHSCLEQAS

[13] = target: T3, Mitogen-activated protein kinase 12 (Homo sapiens) (UniProt P53778); assay: Inhibition of p38-gamma at 10 uM by HTRF assay relative to control; method in brief: as §1
T3 sequence (whole entry): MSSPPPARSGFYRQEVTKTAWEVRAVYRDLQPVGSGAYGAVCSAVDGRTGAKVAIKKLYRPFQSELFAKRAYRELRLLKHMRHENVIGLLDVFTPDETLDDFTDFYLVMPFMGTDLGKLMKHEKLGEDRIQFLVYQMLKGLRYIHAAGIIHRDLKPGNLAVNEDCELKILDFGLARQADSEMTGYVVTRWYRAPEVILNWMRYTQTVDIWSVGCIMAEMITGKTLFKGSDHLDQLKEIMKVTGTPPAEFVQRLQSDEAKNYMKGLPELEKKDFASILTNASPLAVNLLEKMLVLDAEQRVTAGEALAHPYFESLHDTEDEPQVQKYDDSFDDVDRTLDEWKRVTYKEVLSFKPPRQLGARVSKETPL

[14] = target: Tyrosine-protein kinase Lyn (Homo sapiens) (UniProt P07948); assay: Inhibition of Lyn at 10 uM by HTRF assay relative to control; method in brief: as §1
[15] = target: Epidermal growth factor receptor (Homo sapiens) (UniProt P00533); assay: Inhibition of EGFR at 10 uM by HTRF assay relative to control; method in brief: as §1
Sequence of Epidermal growth factor receptor (Homo sapiens) (P00533 whole entry): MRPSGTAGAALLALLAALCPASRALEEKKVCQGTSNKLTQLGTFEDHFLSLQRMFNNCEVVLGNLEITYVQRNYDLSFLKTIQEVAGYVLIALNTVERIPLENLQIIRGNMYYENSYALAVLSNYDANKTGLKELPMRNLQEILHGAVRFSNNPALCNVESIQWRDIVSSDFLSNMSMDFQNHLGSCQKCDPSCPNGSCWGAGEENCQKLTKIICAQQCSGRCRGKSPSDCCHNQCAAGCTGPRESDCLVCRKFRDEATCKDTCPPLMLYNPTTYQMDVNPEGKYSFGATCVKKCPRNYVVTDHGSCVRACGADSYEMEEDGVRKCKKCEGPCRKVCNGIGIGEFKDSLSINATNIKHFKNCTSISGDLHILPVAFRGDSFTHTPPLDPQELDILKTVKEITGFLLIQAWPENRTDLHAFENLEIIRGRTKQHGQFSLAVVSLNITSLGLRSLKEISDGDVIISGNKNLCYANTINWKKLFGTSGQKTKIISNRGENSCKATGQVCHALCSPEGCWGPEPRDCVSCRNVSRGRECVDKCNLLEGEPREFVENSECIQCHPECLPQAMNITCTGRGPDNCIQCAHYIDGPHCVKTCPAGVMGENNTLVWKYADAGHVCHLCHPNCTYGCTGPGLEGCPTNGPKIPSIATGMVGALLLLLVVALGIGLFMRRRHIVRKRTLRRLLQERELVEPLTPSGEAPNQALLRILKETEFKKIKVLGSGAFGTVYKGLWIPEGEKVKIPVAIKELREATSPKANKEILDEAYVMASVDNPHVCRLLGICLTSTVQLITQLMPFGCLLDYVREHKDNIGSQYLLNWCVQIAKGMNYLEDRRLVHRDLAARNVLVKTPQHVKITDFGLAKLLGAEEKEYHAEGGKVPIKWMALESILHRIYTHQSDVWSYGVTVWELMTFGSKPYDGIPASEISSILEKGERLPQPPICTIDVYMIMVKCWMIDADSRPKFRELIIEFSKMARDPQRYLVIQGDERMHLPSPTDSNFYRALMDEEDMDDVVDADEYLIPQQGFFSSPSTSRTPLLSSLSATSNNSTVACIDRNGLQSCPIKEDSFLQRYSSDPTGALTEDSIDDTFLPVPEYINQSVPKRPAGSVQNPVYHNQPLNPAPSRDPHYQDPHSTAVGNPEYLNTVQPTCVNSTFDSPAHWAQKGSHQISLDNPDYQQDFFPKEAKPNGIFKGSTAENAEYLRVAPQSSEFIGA

[16] = Inhibition of IRK at 10 uM by HTRF assay relative to control; method in brief: as §1
[17] = target: Cyclin-dependent kinase 1 (Homo sapiens) (UniProt P06493); assay: Inhibition of CDK1 at 10 uM by HTRF assay relative to control; method in brief: as §1
Sequence of Cyclin-dependent kinase 1 (Homo sapiens) (P06493 whole entry, looked up): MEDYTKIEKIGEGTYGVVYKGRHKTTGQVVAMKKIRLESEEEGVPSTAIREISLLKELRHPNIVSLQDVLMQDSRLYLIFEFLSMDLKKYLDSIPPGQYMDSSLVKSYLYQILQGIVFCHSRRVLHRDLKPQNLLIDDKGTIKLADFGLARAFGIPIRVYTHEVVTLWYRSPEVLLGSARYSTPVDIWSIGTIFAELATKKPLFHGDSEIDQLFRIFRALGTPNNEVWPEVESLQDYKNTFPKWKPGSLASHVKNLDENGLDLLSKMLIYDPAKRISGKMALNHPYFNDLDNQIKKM

| Compound | inhibition [1] [%] | inhibition [2] [%] | inhibition [3] [%] | inhibition [4] [%] | inhibition [5] [%] | inhibition [6] [%] | inhibition [7] [%] | inhibition [8] [%] | inhibition [9] [%] | inhibition [10] [%] | inhibition [11] [%] | inhibition [12] [%] | inhibition [13] [%] | inhibition [14] [%] | inhibition [15] [%] | inhibition [16] [%] | inhibition [17] [%] |
| --- | --- | --- | --- | --- | --- | --- | --- | --- | --- | --- | --- | --- | --- | --- | --- | --- | --- |
| COc1cccc(Nc2cc(Nc3cccc(C(=O)N(C)CCc4ccccn4)c3)nc(N)n2)c1 | 8 | 9 | 0 | 9 | 0 | 7 | 9 | 1 | 4 | 2 | 21 | 6 | 3 | 9 | 36 | 6 | 0 |
| Cc1cccc(N(C)c2cc(Nc3cccc(C(=O)N(C)CCc4ccccn4)c3)ncn2)c1 | 9 | 4 | 0 | 6 | 0 | 15 | 10 | 6 | 0 | 0 | 11 | 8 | 1 | 14 | 97 | 0 | 0 |
| Cc1cccc(Nc2nccc(Nc3cccc(C(=O)N(C)CCc4ccccn4)c3)n2)c1 | 9 | 37 | 57 | 5 | 86 | 75 | 60 | 14 | 0 | 5 | 36 | 9 | 2 | 47 | 8 | 66 | 1 |
| Nc1nc(Nc2ccc3ncsc3c2)cc(N2CCC[C@H]2C(=O)N[C@@H](CO)c2ccccc2)n1 | 5 | 4 | 0 | 2 | 0 | 3 | 9 | 1 | 2 | 2 | 4 | 4 | 1 | 0 | 2 | 1 | 0 |
| Nc1nc(N2CCOCC2)cc(N2CCC(C(=O)NCc3cccs3)CC2)n1 | 7 | 3 | 0 | 1 | 0 | 9 | 9 | 0 | 0 | 1 | 15 | 5 | 0 | 7 | 0 | 0 | 0 |
| COC[C@@H]1CCCN1C(=O)C1CCCN1c1cc(Nc2cccc(Br)c2)ncn1 (stereo partly drawn) | 3 | 0 | 0 | 2 | 0 | 5 | 8 | 5 | 3 | 0 | 3 | 1 | 0 | 0 | 0 | 0 | 0 |
| COc1cccc(Nc2cc(Nc3cccc(C(=O)NCCCn4ccnc4)c3)nc(N)n2)c1 | 14 | 32 | 0 | 5 | 1 | 18 | 7 | 0 | 3 | 12 | 16 | 4 | 17 | 2 | 91 | 0 | 2 |
| COC[C@@H]1CCCN1C(=O)[C@@H]1CCCN1c1cc(Nc2cccc(OC)c2)nc(N)n1 | 9 | 2 | 5 | 1 | 0 | 8 | 9 | 0 | 0 | 0 | 17 | 9 | 3 | 13 | 2 | 0 | 5 |
| Cc1cccc(N(C)c2cc(Nc3cccc(C(=O)NCCCn4ccnc4)c3)ncn2)c1 | 8 | 22 | 0 | 0 | 15 | 22 | 7 | 2 | 0 | 0 | 12 | 0 | 2 | 27 | 100 | 0 | 0 |
| COc1ccc(-c2noc(CN3CCN(c4cc(Nc5cccc(O)c5)ncn4)CC3)n2)cc1 | 12 | 2 | 0 | 2 | 0 | 7 | 7 | 5 | 0 | 0 | 5 | 2 | 0 | 3 | 17 | 0 | 0 |
| COc1cccc(Nc2cc(N3CCC[C@H]3C(=O)NCCc3ccc(O)cc3)nc(N)n2)c1 | 7 | 2 | 0 | 2 | 0 | 4 | 7 | 5 | 0 | 0 | 14 | 4 | 0 | 6 | 0 | 0 | 0 |
| Cc1cccc(Nc2cc(Nc3cccc(C(=O)N(CC(C)O)CC(C)O)c3)ncn2)c1 (stereo not drawn) | 14 | 8 | 0 | 3 | 27 | 20 | 11 | 1 | 1 | 2 | 23 | 7 | 0 | 49 | 100 | 0 | 0 |
| O=C(c1nc(SCc2ccc(Cl)cc2)n2ccccc12)N1CCN(c2cc(Nc3cccc(Br)c3)ncn2)CC1 | 6 | 3 | 0 | 5 | 0 | 0 | 5 | 4 | 6 | 0 | 24 | 1 | 0 | 4 | 0 | 0 | 8 |
| Nc1nc(Nc2ccc(C(=O)NCCc3ccncc3)cc2)cc(N2CCOCC2)n1 | 11 | 5 | 0 | 2 | 0 | 9 | 7 | 0 | 0 | 1 | 0 | 4 | 3 | 1 | 0 | 0 | 0 |
